# Experimental data taken from PubChem BioAssay AID623986 (Vanderbilt High Throughput Screening Facility, 2012).
# Activity calls are given as the source filed them. The rule behind the calls is not given here.
# Biological target: Potassium voltage-gated channel subfamily KQT member 4 (Homo sapiens) (UniProt P56696)
# Assay: KCNQ4 potassium channel activity – cell-based, human, thallium flux, concentration-response, selectivity assay for GIRK activator project, dose response (AID 623986)
# Conditions: T-REx-293 hKv7.4, thallium flux FluoZin-2 fluorescence; series mostly up to 100 µM
# Method in brief: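 Repeats: triplicate wells; assay system: T-REx-293 cells stably expressing human Kv7.4 potassium channel; control set: XE-991 wells and vehicle wells; detection: FluoZin-2 thallium flux fluorescence; times: dye loading ~60 min room temperature, compound pretreatment 4 min; read-out basis: baseline-corrected slope, % of vehicle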
# Chain of Potassium voltage-gated channel subfamily KQT member 4 (Homo sapiens) (P56696 whole entry, looked up): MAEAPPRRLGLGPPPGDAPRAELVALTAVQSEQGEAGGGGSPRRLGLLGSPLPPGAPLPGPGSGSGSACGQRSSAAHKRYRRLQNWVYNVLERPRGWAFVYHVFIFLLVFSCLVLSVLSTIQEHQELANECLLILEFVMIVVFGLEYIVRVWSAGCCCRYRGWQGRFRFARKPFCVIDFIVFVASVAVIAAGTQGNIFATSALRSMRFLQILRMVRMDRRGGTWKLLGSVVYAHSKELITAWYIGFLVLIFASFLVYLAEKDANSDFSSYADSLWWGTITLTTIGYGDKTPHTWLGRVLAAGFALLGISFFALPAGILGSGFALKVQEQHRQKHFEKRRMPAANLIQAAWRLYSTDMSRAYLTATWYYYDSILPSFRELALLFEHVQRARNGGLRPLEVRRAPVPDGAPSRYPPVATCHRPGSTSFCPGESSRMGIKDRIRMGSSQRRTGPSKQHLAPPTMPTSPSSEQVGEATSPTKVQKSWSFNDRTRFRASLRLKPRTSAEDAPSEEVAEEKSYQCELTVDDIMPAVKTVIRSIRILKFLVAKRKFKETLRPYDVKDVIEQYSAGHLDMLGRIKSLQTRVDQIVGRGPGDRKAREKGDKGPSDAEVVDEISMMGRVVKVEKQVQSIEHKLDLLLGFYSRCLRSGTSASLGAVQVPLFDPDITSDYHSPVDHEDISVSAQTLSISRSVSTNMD
smiles,measurement,value
Cc1cc(NC(=O)Nc2ccc(F)c(F)c2)n(-c2ccccc2)n1,outcome,inactive
